Results as given in ChEMBL document CHEMBL1649384, “Synthesis and antiproliferative activity of novel symmetrical alkylthio- and alkylseleno-imidocarbamates” (Eur J Med Chem, 2011).

Columns and labels:
[1] = tested on: MCF7; experiment: Cytotoxicity against human MCF7 cells after 72 hrs by MTT assay; assay type: functional; settings: MCF7, 72 h
Outline: (§1)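 Cells seeded per well: Hep-G2 1×10⁴, HT-29 4×10³, K-562 4×10³, MCF-7 1.2×10⁴, MCF-10A 7×10³, PC-3 2×10³. MCF-10A were grown in supplemented MEBM at 37 °C, 5% CO₂. Five concentrations were tested between 0.01 and 100, with 72 h exposure. Formazan was read by A590. GI₅₀ was taken relative to untreated controls, from at least three independent experiments.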

[2] = tested on: PC-3; experiment: Cytotoxicity against human PC3 cells after 72 hrs by MTT assay; assay type: functional; settings: PC-3, 72 h; for CC50: read-out: LC50 (the source's name); outline: as §1
[3] = tested on: HT-29; experiment: Cytotoxicity against human HT-29 cells after 72 hrs by MTT assay; assay type: functional; settings: HT-29, 72 h; for CC50: read-out: LC50 (the source's name); outline: as §1
[4] = tested on: K562; experiment: Cytotoxicity against human K562 cells after 72 hrs by MTT assay; assay type: functional; settings: K562, 72 h; for CC50: read-out: LC50 (the source's name); outline: as §1
[5] = tested on: HepG2; experiment: Cytotoxicity against human HepG2 cells after 72 hrs by MTT assay; assay type: functional; settings: HepG2, 72 h; for CC50: read-out: LC50 (the source's name); outline: as §1
[6] = Cytotoxicity against human MCF10A cells after 72 hrs by MTT assay; assay type: cell-based, MCF-10A; settings: for GI50 at 72 h: MCF10A cells; for LC50 / TGI: mcf-10a, 72 h; outline: as §1

`O=C(/N=C(/NC(=O)c1ccc2c(c1)OCO2)[Se]Cc1ccccc1)c1ccc2c(c1)OCO2` showed a GI50 [1] of 55.3 µM, an LC50 [1] greater than 100 µM and a TGI [1] greater than 100 µM. It also gave a GI50 [2] greater than 100 µM, a TGI [2] greater than 100 µM and a CC50 [2] greater than 100 µM. For the same compound, the GI50 [3] was 57.3 µM, the TGI [3] was greater than 100 µM and the CC50 [3] was greater than 100 µM. The GI50 [4] was 97.8 µM, the TGI [4] was greater than 100 µM and the CC50 [4] was greater than 100 µM. The GI50 [5] was greater than 100 µM, the TGI [5] was greater than 100 µM and the CC50 [5] was greater than 100 µM. The GI50 at 72 h [6] was 55.3 µM, the LC50 [6] was greater than 100 µM and the TGI [6] was greater than 100 µM.

Work on `CS/C(=N\C(=O)c1cc(-c2ccccc2)nc2ccccc12)NC(=O)c1cc(-c2ccccc2)nc2ccccc12` yielded a GI50 [1] of 43.1 µM, an LC50 [1] greater than 100 µM and a TGI [1] of 87.7 µM. It also gave a GI50 [2] of 7.48 µM, a TGI [2] greater than 100 µM and a CC50 [2] greater than 100 µM. The GI50 [3] was 23.7 µM, the TGI [3] was greater than 100 µM and the CC50 [3] was greater than 100 µM. It also gave a GI50 [4] of 34.4 µM, a TGI [4] greater than 100 µM and a CC50 [4] greater than 100 µM. The GI50 [5] was 6.24 µM, the TGI [5] was 48.1 µM and the CC50 [5] was greater than 100 µM. The GI50 at 72 h [6] was 0.04 µM, the LC50 [6] was 48.81 µM and the TGI [6] was 0.54 µM.

Work on `CS/C(=N\C(=O)c1ccco1)NC(=O)c1ccco1` yielded a GI50 [1] of 56.1 µM, an LC50 [1] greater than 100 µM and a TGI [1] greater than 100 µM. It also gave a GI50 [2] of 56.2 µM, a TGI [2] greater than 100 µM and a CC50 [2] greater than 100 µM. For the same compound, the GI50 [3] was 77.1 µM, the TGI [3] was greater than 100 µM and the CC50 [3] was greater than 100 µM. The GI50 [4] was 64.8 µM, the TGI [4] was greater than 100 µM and the CC50 [4] was greater than 100 µM. For the same compound, the GI50 [5] was greater than 100 µM, the TGI [5] was greater than 100 µM and the CC50 [5] was greater than 100 µM. For the same compound, the GI50 at 72 h [6] was 8.22 µM, the LC50 [6] was 85.69 µM and the TGI [6] was 46.52 µM.

Work on `O=C(/N=C(/NC(=O)c1cc2ccccc2s1)[Se]Cc1ccccc1)c1cc2ccccc2s1` yielded a GI50 [1] of 37.9 µM, an LC50 [1] of 87.9 µM and a TGI [1] of 62.9 µM. The GI50 [2] was 30.5 µM, the TGI [2] was 58.4 µM and the CC50 [2] was 86.3 µM. It also gave a GI50 [3] of 6.51 µM, a TGI [3] greater than 100 µM and a CC50 [3] greater than 100 µM. It also gave a GI50 [4] of 14.9 µM, a TGI [4] of 42.8 µM and a CC50 [4] of 70.6 µM. The GI50 [5] was 21 µM, the TGI [5] was 49 µM and the CC50 [5] was 77 µM. For the same compound, the GI50 at 72 h [6] was 37.9 µM, the LC50 [6] was 87.9 µM and the TGI [6] was 62.92 µM.

Compound `O=C(/N=C(/NC(=O)c1cc(-c2ccccc2)nc2ccccc12)[Se]Cc1ccccc1)c1cc(-c2ccccc2)nc2ccccc12` has a GI50 [1] of 8.46 µM, an LC50 [1] of 97 µM and a TGI [1] of 45.6 µM. It also gave a GI50 [2] of 39.3 µM, a TGI [2] of 97.1 µM and a CC50 [2] greater than 100 µM. The GI50 [3] was 6.07 µM, the TGI [3] was greater than 100 µM and the CC50 [3] was greater than 100 µM. For the same compound, the GI50 [4] was 9.06 µM, the TGI [4] was 47.4 µM and the CC50 [4] was 88.9 µM. It also gave a GI50 [5] of 25.8 µM, a TGI [5] of 52.4 µM and a CC50 [5] of 78.9 µM. The GI50 at 72 h [6] was 8.46 µM, the LC50 [6] was 97.04 µM and the TGI [6] was 45.56 µM.

With `C[Se]/C(=N\C(=O)c1c2ccccc2nc2ccccc12)NC(=O)c1c2ccccc2nc2ccccc12` the GI50 [1] was 73.9 µM, the LC50 [1] was greater than 100 µM and the TGI [1] was greater than 100 µM. The GI50 [2] was 41.3 µM, the TGI [2] was 80.1 µM and the CC50 [2] was greater than 100 µM. For the same compound, the GI50 [3] was 7.63 µM, the TGI [3] was greater than 100 µM and the CC50 [3] was greater than 100 µM. The GI50 [4] was 27.2 µM, the TGI [4] was 61 µM and the CC50 [4] was 94.8 µM. For the same compound, the GI50 [5] was 22.3 µM, the TGI [5] was 52.4 µM and the CC50 [5] was 82.5 µM. The GI50 at 72 h [6] was 18.2 µM, the LC50 [6] was 88.31 µM and the TGI [6] was 53.28 µM.

Work on `O=C(/N=C(/NC(=O)c1ccco1)[Se]Cc1ccccc1)c1ccco1` yielded a GI50 [1] of 8.8 µM, an LC50 [1] greater than 100 µM and a TGI [1] of 58 µM. The GI50 [2] was 30.5 µM, the TGI [2] was 57.6 µM and the CC50 [2] was 84.8 µM. It also gave a GI50 [3] of 7.19 µM, a TGI [3] of 89.1 µM and a CC50 [3] of 89.1 µM. For the same compound, the GI50 [4] was 9.53 µM, the TGI [4] was 44.2 µM and the CC50 [4] was 80.6 µM. It also gave a GI50 [5] of 7.65 µM, a TGI [5] of 39.5 µM and a CC50 [5] of 76.5 µM. For the same compound, the GI50 at 72 h [6] was 8.8 µM, the LC50 [6] was greater than 100 µM and the TGI [6] was 57.98 µM.

With `COc1cc([C@@H]2c3cc4c(cc3[C@@H](O[C@@H]3O[C@@H]5CO[C@@H](C)O[C@H]5[C@H](O)[C@H]3O)[C@H]3COC(=O)[C@H]23)OCO4)cc(OC)c1O` [ETOPOSIDE] the GI50 [1] was 19.9 µM, the TGI [1] was greater than 100 µM and the GI50 [2] was 0.63 µM. It also gave a TGI [2] of 3.98 µM, a CC50 [2] of 79.4 µM and a GI50 [3] of 31.6 µM. The TGI [3] was greater than 100 µM, the CC50 [3] was greater than 100 µM and the GI50 [4] was 12.6 µM. It also gave a TGI [4] greater than 100 µM and a CC50 [4] greater than 100 µM.

In the case of `CN(Cc1cnc2nc(N)nc(N)c2n1)c1ccc(C(=O)N[C@@H](CCC(=O)O)C(=O)O)cc1` [METHOTREXATE], the GI50 [1] is reported as 0.06 µM, the TGI [1] is reported as greater than 100 µM and the GI50 [2] is reported as 0.1 µM. For the same compound, the TGI [2] was greater than 100 µM, the CC50 [2] was greater than 100 µM and the GI50 [3] was 0.04 µM. The TGI [3] was greater than 100 µM, the CC50 [3] was 0.03 µM and the GI50 [4] was 0.03 µM. It also gave a TGI [4] greater than 100 µM and a CC50 [4] greater than 100 µM.
